Test results reported in ChEMBL document CHEMBL3259535, “Synthesis, cytotoxic study and docking based multidrug resistance modulator potential analysis of 2-(9-oxoacridin-10(9H)-yl)-N-phenyl acetamides” (Eur J Med Chem, 2014).

Assays:
Type in all cases: functional, cell-based
A549 = test: Antiproliferative activity against human A549 cells after 3 days by MTT assay; details: A549, 72 h
Summary of the method: (§1)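 Stock cells grown to confluence in DMEM with 10% inactivated FBS, penicillin, streptomycin and amphotericin B at 37 °C, 5% CO₂, then detached with trypsin-EDTA-glucose. About 10,000 cells per well were seeded; after 24 h, drug was added at five dose levels for 72 h. MTT was added for 3 h, formazan dissolved in propanol and read at 540 nm. IC50 was taken from dose-response curves, triplicate, mean ± SEM.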

HeLa = test: Antiproliferative activity against human HeLa cells after 3 days by MTT assay; details: 72 h; summary of the method: as §1
MCF7 = test: Antiproliferative activity against human MCF7 cells after 3 days by MTT assay; details: MCF7, 72 h; summary of the method: as §1

SMILES | IC50 (A549) | IC50 (HeLa) | IC50 (MCF7)
O=C(Cn1c2ccccc2c(=O)c2ccccc21)Nc1cccc(Cl)c1 | 33.3 µM | 29.1 µM | 30.1 µM
O=C(Cn1c2ccccc2c(=O)c2ccccc21)Nc1ccc(Cl)cc1 | 34.9 µM | 32.3 µM | 31.2 µM
O=C(Cn1c2ccccc2c(=O)c2ccccc21)Nc1ccc([N+](=O)[O-])cc1 | 19.7 µM | 17.2 µM | 14 µM
COc1ccc(NC(=O)Cn2c3ccccc3c(=O)c3ccccc32)cc1 | 16.7 µM | 19.6 µM | 15 µM
O=C(Cn1c2ccccc2c(=O)c2ccccc21)Nc1ccc(O)cc1 | 17.4 µM | 22 µM | 15.6 µM
O=C(Cn1c2ccccc2c(=O)c2ccccc21)Nc1ccc(C(F)(F)F)cc1 | 20.5 µM | 23.2 µM | 26.4 µM
O=C(Cn1c2ccccc2c(=O)c2ccccc21)Nc1cccc(C(F)(F)F)c1 | 38.2 µM | 34.9 µM | 35.1 µM
O=C(Cn1c2ccccc2c(=O)c2ccccc21)Nc1ccccc1C(=O)O | 7.39 µM | 8.8 µM | 6.07 µM
O=C(Cn1c2ccccc2c(=O)c2ccccc21)Nc1ccc(C(=O)O)cc1 | 8.8 µM | 10.7 µM | 7.12 µM
O=C(Cn1c2ccccc2c(=O)c2ccccc21)Nc1ccc(F)cc1 | 24.5 µM | 26.6 µM | 27.5 µM

Further molecules by falling IC50 (A549), results first:

IC50 (A549) | IC50 (HeLa) | IC50 (MCF7) | SMILES
41.4 µM | 43.8 µM | 39.7 µM | O=C(Cn1c2ccccc2c(=O)c2ccccc21)Nc1ccccc1
35.1 µM | 32.2 µM | 33 µM | O=C(Cn1c2ccccc2c(=O)c2ccccc21)Nc1ccc(Br)cc1
23.3 µM | 25.4 µM | 29.2 µM | O=C(Cn1c2ccccc2c(=O)c2ccccc21)Nc1ccccc1F
20.2 µM | 21.9 µM | 20.1 µM | Cc1ccc(NC(=O)Cn2c3ccccc3c(=O)c3ccccc32)cc1
11.8 µM | 13.2 µM | 12.6 µM | O=C(Cn1c2ccccc2c(=O)c2ccccc21)Nc1ccccc1[N+](=O)[O-]
